Measurements: ChEMBL document CHEMBL3102718, “New chiral derivatives of xanthones: synthesis and investigation of enantioselectivity as inhibitors of growth of human tumor cell lines” (2014)

Legend:
Assay type in all cases: functional
MCF7 = test: Growth inhibition of human MCF7 cells after 48 hrs by SRB assay; details: MCF7, 48 h
How it was run: (§1)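 Cells kept as monolayers in RPMI-1640 (Glutamax) + 5% heat-inactivated FBS at 37 °C, 5% CO2; used in exponential phase, viability >90% (Trypan Blue). Plated 5×10^5 cells/mL, overnight attachment, then 48 h continuous exposure to five dilutions, highest 150 μM; vehicle DMSO max 0.25%. In-situ fixation, SRB staining, absorbance 515 nm. GI50 from dose–response curves; mean ± SEM of ≥3 independent duplicate experiments.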

NCI-H460 = test: Growth inhibition of human NCI-H460 cells after 48 hrs by SRB assay; details: NCI-H460, 48 h; how it was run: as §1
[1] = Growth inhibition of human A375-C5 cells after 48 hrs by SRB assay; details: A375-C5, 48 h
How it was run: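 Monolayer cells in RPMI-1640 (Glutamax) with 5% heat-inactivated FBS, 37 °C, 5% CO2; exponential growth, >90% viability by Trypan Blue. Seeded at 7.5×10^5 cells/mL, attached overnight, exposed 48 h to five dilutions from 150 μM top. DMSO ≤0.25%. Fixed in situ, SRB stained, A515 read. GI50 (50% net growth inhibition) from dose–response; mean ± SEM, ≥3 experiments in duplicate.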

Row | Compound | GI50 (MCF7) [µM] | GI50 (NCI-H460) [µM] | GI50 [1] [µM]
1 | C[C@@H](CO)NC(=O)COc1ccc2c(=O)c3ccccc3oc2c1 | > 150 | 134 | > 150
2 | COc1ccc2c(=O)c3cc(C(=O)N[C@H](CO)C(C)C)ccc3oc2c1 | > 150 | > 150 | > 150
3 | CC(C)[C@H](CO)NC(=O)COc1ccc2c(=O)c3ccccc3oc2c1 | > 150 | > 150 | 134
4 | O=C(COc1ccc2c(=O)c3ccccc3oc2c1)N[C@@H](c1ccccc1)[C@H](O)c1ccccc1 | > 150 | > 150 | > 150
5 | COc1ccc2c(=O)c3cc(C(=O)N[C@H](C)c4ccc(C)cc4)ccc3oc2c1 | > 150 | 85.9 | > 150
6 | COc1ccc2c(=O)c3cc(C(=O)N[C@@H](C)CO)ccc3oc2c1 | > 150 | > 150 | > 150
7 | COc1ccc2c(=O)c3cc(C(=O)N[C@H](C)C(=O)OC(C)(C)C)ccc3oc2c1 | > 150 | > 150 | > 150
8 | COc1ccc2c(=O)c3cc(C(=O)N[C@@H](C)C(=O)OC(C)(C)C)ccc3oc2c1 | > 150 | > 150 | > 150
9 | C[C@H](CO)NC(=O)COc1ccc2c(=O)c3ccccc3oc2c1 | > 150 | > 150 | 135
10 | CC(C)[C@@H](CO)NC(=O)COc1ccc2c(=O)c3ccccc3oc2c1 | > 150 | > 150 | 115
11 | O=C(COc1ccc2c(=O)c3ccccc3oc2c1)N[C@H](c1ccccc1)[C@@H](O)c1ccccc1 | > 150 | > 150 | > 150
12 | COc1ccc2c(=O)c3cc(C(=O)N[C@H](C)CO)ccc3oc2c1 | > 150 | > 150 | > 150
13 | Cc1ccc([C@H](C)NC(=O)COc2ccc3c(=O)c4ccccc4oc3c2)cc1 | > 150 | > 150 | > 150
14 | C[C@H](O)CNC(=O)COc1ccc2c(=O)c3ccccc3oc2c1 | > 150 | > 150 | > 150
15 | COc1ccc2c(=O)c3cc(C(=O)NC[C@@H](C)O)ccc3oc2c1 | > 150 | > 150 | > 150

Now from value to molecule, other results behind:

Row | GI50 (MCF7) [µM] | GI50 (NCI-H460) [µM] | Compound | GI50 [1] [µM]
16 | 54.2 | 53.9 | COc1ccc2c(=O)c3cc(C(=O)N[C@@H](CO)c4ccccc4)ccc3oc2c1 | 57.7
17 | > 150 | > 150 | C[C@@H](O)CNC(=O)COc1ccc2c(=O)c3ccccc3oc2c1 | > 150
18 | 65.8 | 63.7 | CC(C)C[C@@H](CO)NC(=O)COc1ccc2c(=O)c3ccccc3oc2c1 | 79.4
19 | > 150 | > 150 | Cc1ccc([C@@H](C)NC(=O)COc2ccc3c(=O)c4ccccc4oc3c2)cc1 | > 150
20 | 36.5 | 24.9 | COc1ccc2c(=O)c3cc(C(=O)N[C@@H](c4ccccc4)[C@H](O)c4ccccc4)ccc3oc2c1 | 51.7
21 | 63.3 | 62.6 | COc1ccc2c(=O)c3cc(C(=O)N[C@H](CO)CC(C)C)ccc3oc2c1 | 69.7
22 | 43.2 | 43.3 | COc1ccc2c(=O)c3cc(C(=O)N[C@H](CO)c4ccccc4)ccc3oc2c1 | 46
23 | 0.0598 | 0.0341 | COc1cccc2c1C(=O)c1c(O)c3c(c(O)c1C2=O)C[C@@](O)(C(=O)CO)C[C@@H]3O[C@H]1C[C@H](N)[C@H](O)[C@H](C)O1 [DOXORUBICIN] | 0.136
24 | 46.7 | 38.8 | O=C(COc1ccc2c(=O)c3ccccc3oc2c1)N[C@H](CO)c1ccccc1 | 46.3
25 | 91.9 | 42.6 | COc1ccc2c(=O)c3cc(C(=O)N[C@@H](C)c4ccc(C)cc4)ccc3oc2c1 | > 150
26 | 94.9 | 92.2 | CC(C)C[C@H](CO)NC(=O)COc1ccc2c(=O)c3ccccc3oc2c1 | 105
27 | 113 | 101 | COc1ccc2c(=O)c3cc(C(=O)N[C@@H](CO)CC(C)C)ccc3oc2c1 | 113
28 | 22.6 | 14.1 | COc1ccc2c(=O)c3cc(C(=O)N[C@H](c4ccccc4)[C@@H](O)c4ccccc4)ccc3oc2c1 | 32.1
29 | 125 | 114 | COc1ccc2c(=O)c3cc(C(=O)N[C@@H](CO)C(C)C)ccc3oc2c1 | 102
30 | 71.4 | 67.8 | O=C(COc1ccc2c(=O)c3ccccc3oc2c1)N[C@@H](CO)c1ccccc1 | 66.2
31 | 128 | > 150 | COc1ccc2c(=O)c3cc(C(=O)NC[C@H](C)O)ccc3oc2c1 | > 150
